Test results reported in ChEMBL document CHEMBL1152401, “Synthesis of novel macrolide derivatives with imidazo[4,5-b]pyridinyl sulfur contained alkyl side chains and their antibacterial activity” (Bioorg Med Chem Lett, 2009).
The source made the active and inactive calls. No cut-off for these calls is given here.

Experiments:
Assay type in all cases: functional, organism-based
Streptococcus pyogenes [1] = assay: Antimicrobial activity against erythromycin-susceptible Streptococcus pyogenes 07U086 by broth microdilution method
Method in brief: (§1)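 MIC by broth microdilution following NCCLS recommendations. Strains used as erythromycin-susceptible clinical or reference isolates: S. pneumoniae ATCC 49619 and 07H252, S. pyogenes 07U084 and 07U086. Resistant comparison strains came from MOHNARIN, China. Value reported as minimum inhibitory concentration.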

Streptococcus pneumoniae [2] = assay: Antimicrobial activity against erythromycin-resistant Streptococcus pneumoniae 07Z001 by broth microdilution method
Method in brief: (§2)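 MIC by broth microdilution as recommended by NCCLS. Strains are constitutively erythromycin-resistant clinical isolates supplied by the Ministry of Health National Antimicrobial Resistance Investigation Net (MOHNARIN, China).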

Streptococcus pneumoniae [3] = assay: Antimicrobial activity against erythromycin-susceptible Streptococcus pneumoniae ATCC 49619 by broth microdilution method; method in brief: as §1
Streptococcus pyogenes [4] = assay: Antimicrobial activity against erythromycin-resistant Streptococcus pyogenes 07Z011 by broth microdilution method; method in brief: as §2
Streptococcus pneumoniae [5] = assay: Antimicrobial activity against erythromycin-resistant Streptococcus pneumoniae 05Z006 by broth microdilution method; method in brief: as §2
Streptococcus pyogenes [6] = assay: Antimicrobial activity against erythromycin-resistant Streptococcus pyogenes 07Z016 by broth microdilution method; method in brief: as §2
Streptococcus pyogenes [7] = assay: Antimicrobial activity against erythromycin-susceptible Streptococcus pyogenes 07U084 by broth microdilution method; method in brief: as §1
Streptococcus pyogenes [8] = assay: Antimicrobial activity against erythromycin-resistant Streptococcus pyogenes 07Z014 by broth microdilution method; method in brief: as §2
Streptococcus pneumoniae [9] = assay: Antimicrobial activity against erythromycin-susceptible Streptococcus pneumoniae 07H252 by broth microdilution method; method in brief: as §1

## CC[C@H]1OC(=O)[C@H](C)[C@@H](O[C@H]2C[C@@](C)(OC)[C@@H](O)[C@H](C)O2)[C@H](C)[C@@H](O[C@@H]2O[C@H](C)C[C@H](N(C)C)[C@H]2O)[C@](C)(O)C[C@@H](C)CN(C)[C@H](C)[C@@H](O)[C@]1(C)O
Streptococcus pyogenes [1]
  Activity: Active
Streptococcus pneumoniae [2]
  Activity: inactive
Streptococcus pneumoniae [3]
  Activity: Active
Streptococcus pyogenes [4]
  Activity: inactive
Streptococcus pneumoniae [5]
  Activity: inactive
Streptococcus pyogenes [6]
  Activity: inactive
Streptococcus pyogenes [7]
  Activity: Active
Streptococcus pyogenes [8]
  Activity: inactive
Streptococcus pneumoniae [9]
  Activity: Active

## CC[C@H]1OC(=O)[C@H](C)[C@@H](O[C@H]2C[C@@](C)(OC)[C@@H](O)[C@H](C)O2)[C@H](C)[C@@H](O[C@@H]2O[C@H](C)C[C@H](N(C)C)[C@H]2O)[C@](C)(OC)C[C@@H](C)C(=O)[C@H](C)[C@@H](O)[C@]1(C)O
Streptococcus pyogenes [1]
  Activity: Active
Streptococcus pneumoniae [2]
  Activity: inactive
Streptococcus pneumoniae [3]
  Activity: Active
Streptococcus pyogenes [4]
  Activity: inactive
Streptococcus pneumoniae [5]
  Activity: inactive
Streptococcus pyogenes [6]
  Activity: inactive
Streptococcus pyogenes [7]
  Activity: Active
Streptococcus pyogenes [8]
  Activity: inactive
Streptococcus pneumoniae [9]
  Activity: Active

## CC[C@H]1OC(=O)[C@H](C)[C@@H](OC(=O)Cc2cccnc2)[C@H](C)[C@@H](O[C@@H]2O[C@H](C)C[C@H](N(C)C)[C@H]2O)[C@@](C)(OC)C[C@@H](C)C(=O)[C@H](C)[C@H]2N(CCCSc3nc4ccc(OC)nc4[nH]3)C(=O)O[C@]12C
Streptococcus pyogenes [1]
  Activity: Active
Streptococcus pneumoniae [2]
  Activity: Active
Streptococcus pneumoniae [3]
  Activity: Active
Streptococcus pyogenes [4]
  Activity: Active
Streptococcus pneumoniae [5]
  Activity: Active
Streptococcus pyogenes [6]
  Activity: Active
Streptococcus pyogenes [7]
  Activity: Active
Streptococcus pyogenes [8]
  Activity: Active
Streptococcus pneumoniae [9]
  Activity: Active

## CC[C@H]1OC(=O)[C@H](C)C(=O)[C@H](C)[C@@H](O[C@@H]2O[C@H](C)C[C@H](N(C)C)[C@H]2O)[C@](C)(OC)C[C@@H](C)C(=O)[C@H](C)[C@H]2N(CCCCn3cnc(-c4cccnc4)c3)C(=O)O[C@]12C
Streptococcus pyogenes [1]
  Activity: Active
Streptococcus pneumoniae [2]
  Activity: Active
Streptococcus pneumoniae [3]
  Activity: Active
Streptococcus pyogenes [4]
  Activity: Active
Streptococcus pneumoniae [5]
  Activity: Active
Streptococcus pyogenes [6]
  Activity: Active
Streptococcus pyogenes [7]
  Activity: Active
Streptococcus pyogenes [8]
  Activity: Active
Streptococcus pneumoniae [9]
  Activity: Active

## CC[C@H]1OC(=O)[C@H](C)C(=O)[C@H](C)[C@@H](O[C@@H]2O[C@H](C)C[C@H](N(C)C)[C@H]2O)[C@@](C)(OC)C[C@@H](C)C(=O)[C@H](C)[C@H]2N(CCCSc3nc4ccc(OC)nc4[nH]3)C(=O)O[C@]12C
Streptococcus pyogenes [1]
  Activity: Active
Streptococcus pneumoniae [2]
  Activity: Active
Streptococcus pneumoniae [3]
  Activity: Active
Streptococcus pyogenes [4]
  Activity: Active
Streptococcus pneumoniae [5]
  Activity: Active
Streptococcus pyogenes [6]
  Activity: Active
Streptococcus pyogenes [7]
  Activity: Active
Streptococcus pyogenes [8]
  Activity: Active
Streptococcus pneumoniae [9]
  Activity: Active

## CC[C@H]1OC(=O)[C@H](C)[C@@H](OC(=O)Cc2ccc3c(c2)OCO3)[C@H](C)[C@@H](O[C@@H]2O[C@H](C)C[C@H](N(C)C)[C@H]2O)[C@@](C)(OC)C[C@@H](C)C(=O)[C@H](C)[C@H]2N(CCCSc3nc4ccc(OC)nc4[nH]3)C(=O)O[C@]12C
Streptococcus pyogenes [1]
  Activity: Active
Streptococcus pneumoniae [2]
  Activity: Active
Streptococcus pneumoniae [3]
  Activity: Active
Streptococcus pyogenes [4]
  Activity: Active
Streptococcus pneumoniae [5]
  Activity: Active
Streptococcus pyogenes [6]
  Activity: Active
Streptococcus pyogenes [7]
  Activity: Active
Streptococcus pyogenes [8]
  Activity: Active
Streptococcus pneumoniae [9]
  Activity: Active

## CC[C@H]1OC(=O)[C@H](C)[C@@H](OC(=O)Cc2cccnc2)[C@H](C)[C@@H](O[C@@H]2O[C@H](C)C[C@H](N(C)C)[C@H]2O)[C@@](C)(OC)C[C@@H](C)C(=O)[C@H](C)[C@H]2N(CCCCSc3nc4ccc(OC)nc4[nH]3)C(=O)O[C@]12C
Streptococcus pyogenes [1]
  Activity: Active
Streptococcus pneumoniae [2]
  Activity: Active
Streptococcus pneumoniae [3]
  Activity: Active
Streptococcus pyogenes [4]
  Activity: Active
Streptococcus pneumoniae [5]
  Activity: Active
Streptococcus pyogenes [6]
  Activity: Active
Streptococcus pyogenes [7]
  Activity: Active
Streptococcus pyogenes [8]
  Activity: Active
Streptococcus pneumoniae [9]
  Activity: Active

## CC[C@H]1OC(=O)[C@H](C)[C@@H](OC(=O)Cc2ccc3c(c2)OCO3)[C@H](C)[C@@H](O[C@@H]2O[C@H](C)C[C@H](N(C)C)[C@H]2O)[C@@](C)(OC)C[C@@H](C)C(=O)[C@H](C)[C@H]2N(CCCCSc3nc4ccc(OC)nc4[nH]3)C(=O)O[C@]12C
Streptococcus pyogenes [1]
  Activity: Active
Streptococcus pneumoniae [2]
  Activity: Active
Streptococcus pneumoniae [3]
  Activity: Active
Streptococcus pyogenes [4]
  Activity: Active
Streptococcus pneumoniae [5]
  Activity: Active
Streptococcus pyogenes [6]
  Activity: Active
Streptococcus pyogenes [7]
  Activity: Active
Streptococcus pyogenes [8]
  Activity: Active
Streptococcus pneumoniae [9]
  Activity: Active
